Key:
Canis familiaris [1] = assay: Diuretic activity in mongrel dog assessed as sodium level in excreted urine at 0.1 mg/kg, iv measured […] after dosage (reference value: 36 uequiv/min); format: functional, Canis lupus familiaris
Outline: (§1)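 Compounds were given iv to dogs as Na salts in H2O. […] The baseline is the mean of two 15-min periods before dosing. The response is the mean of two consecutive 15-min periods of maximal Na+ excretion, usually 15–45 min post-dose. Na+, K+ and Cl- are in μequiv/min and urine volume in ml/min, reported as control/drug.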

Canis familiaris [2] = assay: Diuretic activity in mongrel dog assessed as potassium level in excreted urine at 1 mg/kg, iv measured between 15 to 45 mins after dosage (reference value: 6 to 47 uequiv/min); format: functional, Canis lupus familiaris; outline: as §1
Canis familiaris [3] = assay: Diuretic activity in mongrel dog assessed as potassium level in excreted urine at 0.1 mg/kg, iv measured between 15 to 45 mins after dosage (reference value: 14 uequiv/min); format: functional, Canis lupus familiaris; outline: as §1
Canis familiaris [4] = assay: Diuretic activity in mongrel dog assessed as chloride level in excreted urine at 0.1 mg/kg, iv measured between 15 to 45 mins after dosage (reference value: 14 uequiv/min); format: functional, Canis lupus familiaris; outline: as §1
Canis familiaris [5] = assay: Diuretic activity in mongrel dog assessed as volume of excreted urine at 1 mg/kg, iv measured between 15 to 45 mins after dosage (reference value: 1 to 4 ml/min); format: functional, Canis lupus familiaris; outline: as §1
Canis familiaris [6] = assay: Diuretic activity in mongrel dog assessed as volume of excreted urine at 0.1 mg/kg, iv measured between 15 to 45 mins after dosage (reference value: 1 ml/min); format: functional, Canis lupus familiaris; outline: as §1
Canis familiaris [7] = assay: Diuretic activity in mongrel dog assessed as sodium level in excreted urine at 1 mg/kg, po measured for 6 hrs (reference value: 2 mequivalents); format: functional, Canis lupus familiaris
Canis familiaris [8] = assay: Diuretic activity in mongrel dog assessed as potassium level in excreted urine at 1 mg/kg, po measured for 6 hrs (reference value: 1 mequivalents); format: functional, Canis lupus familiaris
Canis familiaris [9] = assay: Diuretic activity in mongrel dog assessed as potassium level in excreted urine at 0.4 mg/kg, po measured for 6 hrs (reference value: 1 mequivalents); format: functional, Canis lupus familiaris
Canis familiaris [10] = assay: Diuretic activity in mongrel dog assessed as volume of excreted urine at 1 mg/kg, po measured for 6 hrs (RVb = 180 ml)
Canis familiaris [11] = assay: Diuretic activity in mongrel dog assessed as volume of excreted urine at 0.4 mg/kg, po measured for 6 hrs (RVb = 180 ml)
Canis familiaris [12] = assay: Diuretic activity in mongrel dog assessed as sodium level in excreted urine at 10 mg/kg, iv measured […] after dosage (reference value: 5 to 66 uequiv/min); format: functional, Canis lupus familiaris; outline: as §1
Canis familiaris [13] = assay: Diuretic activity in mongrel dog assessed as sodium level in excreted urine at 1 mg/kg, iv measured […] after dosage (reference value: 3 to 95 uequiv/min); format: functional, Canis lupus familiaris
Outline: (§2)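 Compounds were given iv to dogs as Na salts in H2O. The baseline is the mean of two 15-min periods before dosing. The response is the mean of two consecutive 15-min periods of maximal Na+ excretion, usually 15–45 min post-dose. Na+, K+ and Cl- are in μequiv/min and urine volume in ml/min, reported as control/drug.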

Canis familiaris [14] = assay: Diuretic activity in mongrel dog assessed as potassium level in excreted urine at 10 mg/kg, iv measured between 15 to 45 mins after dosage (reference value: 7 to 63 uequiv/min); format: functional, Canis lupus familiaris; outline: as §1
Canis familiaris [15] = assay: Diuretic activity in mongrel dog assessed as chloride level in excreted urine at 1 mg/kg, iv measured between 15 to 45 mins after dosage (reference value: 1 to 70 uequiv/min); format: functional, Canis lupus familiaris; outline: as §2
Canis familiaris [16] = assay: Diuretic activity in mongrel dog assessed as chloride level in excreted urine at 10 mg/kg, iv measured between 15 to 45 mins after dosage (reference value: 3 to 64 uequiv/min); format: functional, Canis lupus familiaris; outline: as §2
Canis familiaris [17] = assay: Diuretic activity in mongrel dog assessed as volume of excreted urine at 10 mg/kg, iv measured between 15 to 45 mins after dosage (reference value: 1 to 4 ml/min); format: functional, Canis lupus familiaris; outline: as §1
Canis familiaris [18] = assay: Diuretic activity in mongrel dog assessed as sodium level in excreted urine at 3 mg/kg, po measured for 6 hrs (reference value: 2 mequivalents); format: functional, Canis lupus familiaris
Canis familiaris [19] = assay: Diuretic activity in mongrel dog assessed as potassium level in excreted urine at 3 mg/kg, po measured for 6 hrs (reference value: 1 mequivalents); format: functional, Canis lupus familiaris
Canis familiaris [20] = assay: Diuretic activity in mongrel dog assessed as chloride level in excreted urine at 1 mg/kg, po measured for 6 hrs (reference value: 2 mequivalents); format: functional, Canis lupus familiaris
Canis familiaris [21] = assay: Diuretic activity in mongrel dog assessed as chloride level in excreted urine at 3 mg/kg, po measured for 6 hrs (reference value: 2 mequivalents); format: functional, Canis lupus familiaris
Canis familiaris [22] = assay: Diuretic activity in mongrel dog assessed as sodium level in excreted urine at 2 mg/kg, po measured for 6 hrs (reference value: 2 mequivalents); format: functional, Canis lupus familiaris
Canis familiaris [23] = assay: Diuretic activity in mongrel dog assessed as potassium level in excreted urine at 2 mg/kg, po measured for 6 hrs (reference value: 1 mequivalents); format: functional, Canis lupus familiaris
Canis familiaris [24] = assay: Diuretic activity in mongrel dog assessed as chloride level in excreted urine at 2 mg/kg, po measured for 6 hrs (reference value: 2 mequivalents); format: functional, Canis lupus familiaris
Canis familiaris [25] = assay: Diuretic activity in mongrel dog assessed as volume of excreted urine at 2 mg/kg, po measured for 6 hrs (RVb = 180 ml)

CC(=O)C(=Cc1ccc(OCC(=O)O)c(Cl)c1Cl)C(C)=O
Activity (Canis familiaris [1]): 984 uEq/min
Activity (Canis familiaris [2]): 104 uEq/min
Activity (Canis familiaris [3]): 187 uEq/min
Activity (Canis familiaris [4]): 1100 uEq/min
Activity (Canis familiaris [5]): 11 mL/min
Activity (Canis familiaris [6]): 9 mL/min
Activity (Canis familiaris [7]): 30 milliequivalent
Activity (Canis familiaris [8]): 7 milliequivalent
Activity (Canis familiaris [9]): 6 milliequivalent
Activity (Canis familiaris [10]): 492 mL
Activity (Canis familiaris [11]): 762 mL

C=C(CC)C(=O)c1ccc(OCC(=O)O)c(Cl)c1Cl [ETHACRYNIC ACID]
Activity (Canis familiaris [12]): 2989 uEq/min
Activity (Canis familiaris [13]): 188 uEq/min
Activity (Canis familiaris [2]): 52 uEq/min
Activity (Canis familiaris [14]): 194 uEq/min
Activity (Canis familiaris [15]): 244 uEq/min
Activity (Canis familiaris [16]): 3324 uEq/min
Activity (Canis familiaris [5]): 6 mL/min
Activity (Canis familiaris [17]): 22 mL/min
Activity (Canis familiaris [7]): 21 milliequivalent
Activity (Canis familiaris [18]): 37 milliequivalent
Activity (Canis familiaris [8]): 5 milliequivalent
Activity (Canis familiaris [19]): 7 milliequivalent
Activity (Canis familiaris [20]): 26 milliequivalent
Activity (Canis familiaris [21]): 42 milliequivalent

C/C(=C\c1ccc(OCC(N)=O)c(Cl)c1Cl)[N+](=O)[O-]
Activity (Canis familiaris [22]): 25 milliequivalent
Activity (Canis familiaris [23]): 8 milliequivalent
Activity (Canis familiaris [24]): 39 milliequivalent
Activity (Canis familiaris [25]): 485 mL

Source: ChEMBL document CHEMBL3272208, “(Vinylaryloxy)acetic acids. A new class of diuretic agents. 3. ((2-Nitro-1-alkenyl)aryloxy)acetic acids” (1976)
